Reference: ChEMBL document CHEMBL5058577, “EUbOPEN Chemogenomics Library 2 (Multiplex)” (2022)

Test system: HEK-293T
Experiment: Multiplex assay against HEK293T
Type: toxicity, cell-based
Conditions: human
How it was run: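 Cells stained live at seeding with Hoechst33342, BioTracker Green Microtubule Cytoskeleton Dye, MitoTracker Red and Annexin V Alexa Fluor 680 were imaged on a CQ1 microscope at 37°C and 5% CO2 after compound addition. Their classification by CellPathfinder machine-learning gating ran from Hoechst high-intensity objects versus normal cells, to healthy, pyknosed or fragmented nuclei among normal cells, to mitotic or apoptotic among pyknosed cells. Tubulin, mitochondrial-mass and membrane-permeability phenotypes are per cents of healthy-nucleus cells.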

[1] = 12 h, 1 µM, compound concentration 1 uM, replicate 1
[2] = 12 h, 1 µM, compound concentration 1 uM, replicate 2
[3] = 12 h, 10 µM, compound concentration 10 uM, replicate 1
[4] = 12 h, 10 µM, compound concentration 10 uM, replicate 2
[5] = 24 h, 1 µM, compound concentration 1 uM, replicate 1
[6] = 24 h, 1 µM, compound concentration 1 uM, replicate 2
[7] = 24 h, 10 µM, compound concentration 10 uM, replicate 1
[8] = 24 h, 10 µM, compound concentration 10 uM, replicate 2
[9] = 48 h, 1 µM, compound concentration 1 uM, replicate 1
[10] = 48 h, 1 µM, compound concentration 1 uM, replicate 2
[11] = 48 h, 10 µM, compound concentration 10 uM, replicate 1
[12] = 48 h, 10 µM, compound concentration 10 uM, replicate 2

C[C@H](NC(=O)c1c(C(F)F)nn(C)c1Oc1cccc(C(F)(F)F)c1)c1ccc(C(=O)O)cc1 [PALUPIPRANT]
Population Apoptotic (%) [1]: 40% | Population Fragmented Nuclei (%) [1]: 6% | Population Healthy Nuclei (%) [1]: 80% | Population Hoechst High Intensity Objects (%) [1]: 7% | Population Membrane Permeable-Phenotype (%) [1]: 0% | Population Mitochondria Different-Phenotype (%) [1]: 44% | Population Mitotic Cells (%) [1]: 59% | Population Normal (%) [1]: 92% | Population Pyknosed Nuclei (%) [1]: 13% | Population Tubulin-Different-Phenotype (%) [1]: 28% | Total Cell Count [1]: 407 | Population Apoptotic (%) [2]: 27% | Population Healthy Nuclei (%) [2]: 83% | Population Hoechst High Intensity Objects (%) [2]: 5% | Population Mitochondria Different-Phenotype (%) [2]: 60% | Population Mitotic Cells (%) [2]: 72% | Population Normal (%) [2]: 94% | Population Pyknosed Nuclei (%) [2]: 10% | Total Cell Count [2]: 475 | Population Apoptotic (%) [3]: 38% | Population Fragmented Nuclei (%) [3]: 7% | Population Healthy Nuclei (%) [3]: 76% | Population Hoechst High Intensity Objects (%) [3]: 7% | Population Membrane Permeable-Phenotype (%) [3]: 0% | Population Mitochondria Different-Phenotype (%) [3]: 55% | Population Mitotic Cells (%) [3]: 61% | Population Normal (%) [3]: 92% | Population Pyknosed Nuclei (%) [3]: 16% | Population Tubulin-Different-Phenotype (%) [3]: 40% | Total Cell Count [3]: 371 | Population Apoptotic (%) [4]: 60% | Population Fragmented Nuclei (%) [4]: 5% | Population Healthy Nuclei (%) [4]: 77% | Population Hoechst High Intensity Objects (%) [4]: 10% | Population Mitochondria Different-Phenotype (%) [4]: 68% | Population Mitotic Cells (%) [4]: 40% | Population Normal (%) [4]: 89% | Population Pyknosed Nuclei (%) [4]: 17% | Population Tubulin-Different-Phenotype (%) [4]: 27% | Total Cell Count [4]: 293 | Population Apoptotic (%) [5]: 36% | Population Fragmented Nuclei (%) [5]: 9% | Population Healthy Nuclei (%) [5]: 80% | Population Hoechst High Intensity Objects (%) [5]: 5% | Population Membrane Permeable-Phenotype (%) [5]: 1% | Population Mitochondria Different-Phenotype (%) [5]: 27% | Population Mitotic Cells (%) [5]: 63% | Population Normal (%) [5]: 94% | Population Pyknosed Nuclei (%) [5]: 10% | Population Tubulin-Different-Phenotype (%) [5]: 18% | Total Cell Count [5]: 527 | Population Apoptotic (%) [6]: 46% | Population Fragmented Nuclei (%) [6]: 7% | Population Healthy Nuclei (%) [6]: 83% | Population Hoechst High Intensity Objects (%) [6]: 4% | Population Membrane Permeable-Phenotype (%) [6]: 0% | Population Mitochondria Different-Phenotype (%) [6]: 35% | Population Mitotic Cells (%) [6]: 53% | Population Normal (%) [6]: 95% | Population Pyknosed Nuclei (%) [6]: 9% | Population Tubulin-Different-Phenotype (%) [6]: 19% | Total Cell Count [6]: 604 | Population Apoptotic (%) [7]: 26% | Population Fragmented Nuclei (%) [7]: 9% | Population Healthy Nuclei (%) [7]: 74% | Population Hoechst High Intensity Objects (%) [7]: 3% | Population Membrane Permeable-Phenotype (%) [7]: 0% | Population Mitochondria Different-Phenotype (%) [7]: 46% | Population Mitotic Cells (%) [7]: 73% | Population Normal (%) [7]: 96% | Population Pyknosed Nuclei (%) [7]: 16% | Population Tubulin-Different-Phenotype (%) [7]: 29% | Total Cell Count [7]: 465 | Population Apoptotic (%) [8]: 55% | Population Fragmented Nuclei (%) [8]: 7% | Population Healthy Nuclei (%) [8]: 79% | Population Hoechst High Intensity Objects (%) [8]: 7% | Population Mitochondria Different-Phenotype (%) [8]: 52% | Population Mitotic Cells (%) [8]: 44% | Population Normal (%) [8]: 92% | Population Pyknosed Nuclei (%) [8]: 13% | Population Tubulin-Different-Phenotype (%) [8]: 19% | Total Cell Count [8]: 353 | Population Apoptotic (%) [9]: 25% | Population Fragmented Nuclei (%) [9]: 13% | Population Healthy Nuclei (%) [9]: 79% | Population Hoechst High Intensity Objects (%) [9]: 2% | Population Membrane Permeable-Phenotype (%) [9]: 1% | Population Mitochondria Different-Phenotype (%) [9]: 17% | Population Mitotic Cells (%) [9]: 75% | Population Normal (%) [9]: 97% | Population Pyknosed Nuclei (%) [9]: 7% | Population Tubulin-Different-Phenotype (%) [9]: 13% | Total Cell Count [9]: 916 | Population Apoptotic (%) [10]: 21% | Population Fragmented Nuclei (%) [10]: 14% | Population Healthy Nuclei (%) [10]: 78% | Population Hoechst High Intensity Objects (%) [10]: 4% | Population Membrane Permeable-Phenotype (%) [10]: 0% | Population Mitochondria Different-Phenotype (%) [10]: 18% | Population Mitotic Cells (%) [10]: 78% | Population Normal (%) [10]: 95% | Population Pyknosed Nuclei (%) [10]: 6% | Population Tubulin-Different-Phenotype (%) [10]: 9% | Total Cell Count [10]: 867 | Population Apoptotic (%) [11]: 29% | Population Fragmented Nuclei (%) [11]: 18% | Population Healthy Nuclei (%) [11]: 75% | Population Hoechst High Intensity Objects (%) [11]: 1% | Population Membrane Permeable-Phenotype (%) [11]: 1% | Population Mitochondria Different-Phenotype (%) [11]: 24% | Population Mitotic Cells (%) [11]: 70% | Population Normal (%) [11]: 98% | Population Pyknosed Nuclei (%) [11]: 6% | Population Tubulin-Different-Phenotype (%) [11]: 16% | Total Cell Count [11]: 821 | Population Apoptotic (%) [12]: 28% | Population Fragmented Nuclei (%) [12]: 15% | Population Healthy Nuclei (%) [12]: 77% | Population Hoechst High Intensity Objects (%) [12]: 3% | Population Membrane Permeable-Phenotype (%) [12]: 0% | Population Mitochondria Different-Phenotype (%) [12]: 28% | Population Mitotic Cells (%) [12]: 71% | Population Normal (%) [12]: 96% | Population Tubulin-Different-Phenotype (%) [12]: 17% | Total Cell Count [12]: 554
